ChEMBL document CHEMBL3860086, “Antivirulence C-Mannosides as Antibiotic-Sparing, Oral Therapeutics for Urinary Tract Infections” (J Med Chem, 2016)
Active and inactive are the calls of the source. The calls are words filed in the database; no cut-off is given here.

What was measured:
[1] = target: Type 1 fimbrin D-mannose specific adhesin (Escherichia coli K-12) (UniProt P08191); assay: Inhibition of Escherichia coli UTI89 FimH assessed as decrease in hemagglutination of guinea pig red blood cells after 4 to 18 hrs
Type 1 fimbrin D-mannose specific adhesin (Escherichia coli K-12), sequence (P08191 whole entry, the tested form may be a part): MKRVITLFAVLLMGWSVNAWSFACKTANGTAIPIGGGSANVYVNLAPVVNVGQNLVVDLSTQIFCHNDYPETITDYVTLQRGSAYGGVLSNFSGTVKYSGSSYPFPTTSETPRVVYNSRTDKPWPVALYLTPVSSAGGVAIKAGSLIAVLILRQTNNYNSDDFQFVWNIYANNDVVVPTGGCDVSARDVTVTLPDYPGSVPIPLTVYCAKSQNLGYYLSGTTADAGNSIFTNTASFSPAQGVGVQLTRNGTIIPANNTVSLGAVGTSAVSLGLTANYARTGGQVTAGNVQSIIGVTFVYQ
How it was run: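 Hemagglutination inhibition with clinical UPEC strain UTI89 and guinea pig red blood cells, run per an earlier described protocol.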

[2] = target: Type 1 fimbrin D-mannose specific adhesin (Escherichia coli K-12) (UniProt P08191); assay: Binding affinity to Escherichia coli UTI89 FimH lectin domain at 100 uM after 30 mins by SYPRO Orange-staining-based differential scanning fluorimetry
How it was run: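 Thermal shift (DSF) binding with FimH lectin domain (FimHL) at 10 μM, with or without 100 μM mannoside; otherwise run per an earlier described method.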

Escherichia coli [3] = assay: (§1) Antibacterial activity against Escherichia coli UTI89 with kanamycin cassette inserted in chromosome in C3H/HeN mouse acute cystitis model assessed as decrease in bacterial burden in urinary bladder at 25 mg/kg, po administered 30 mins prior to infection measured at 6 hrs post infection relative to control; format: functional
How it was run: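 Female C3H/HeN mice (6–8 weeks) get 25 mg/kg mannoside by mouth in 10% cyclodextrin 30 min before infection. Infection is transurethral: 50 μL of 1–2 × 10^7 UTI89KAN under isoflurane. The inoculum is grown type 1-inducing (2 × 24 h static LB, 37 °C), washed and resuspended in PBS. At 6 h, bladders are homogenized, serially diluted and plated on LB with 50 μg/mL kanamycin for CFU.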

[4] = Ratio of drug level in C3H/HeN mouse urine to IC50 for Escherichia coli UTI89 FimH-mediated biofilm formation
[5] = Clearance in Sprague-Dawley rat at 3 mg/kg, iv after 5 mins to 24 hrs by LC-MS/MS analysis; format: ADME, organism-based; settings: in vivo
How it was run: (§2)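 Rat plasma PK: mannoside concentrations in plasma followed after either a 10 mg/kg oral dose or a 3 mg/kg intravenous dose.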

[6] = Drug uptake in C3H/HeN mouse urine at 50 mg/kg, po administered through gavage after 1 hr by LC-MS/MS analysis; format: ADME, organism-based; settings: in vivo
How it was run: (§3)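 Mouse urine PK: C3H/HeN mice given 100 μL of 10 mg/mL mannoside in 10% cyclodextrin (50 mg/kg) by oral gavage. Urine sampled at several time points over 8 h and mannoside quantified by HPLC and mass spectrometry.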

[7] = Drug uptake in C3H/HeN mouse urine at 50 mg/kg, po administered through gavage after 8 hrs by LC-MS/MS analysis; format: ADME, organism-based; settings: read-out: Drug uptake; how it was run: as §3
Escherichia coli [8] = assay: as §1, with “mouse chronic” for “mouse acute”, “administered 14 days post” for “administered 30 mins prior to”, “at 12” for “at 6”, “post dose” for “post infection”; format: functional
How it was run: (§4)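 Female C3H/HeN mice (6–8 weeks) are infected transurethrally under isoflurane with 1–2 × 10^8 UTI89KAN (type 1-induced, PBS-washed) in 50 μL. Urine titers at day 12 select chronic infection (≥10^5). At 2 weeks, mice get oral gavage of 100 μL mannoside in 10% cyclodextrin. At set times, bladders are homogenized, serially diluted and plated on kanamycin LB for CFU.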

[9] = Half life in simulated gut fluid (unknown origin); format: ADME
How it was run: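 Stability is measured in simulated gut fluid at pH 1.2.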

[10] = Oral bioavailability in Sprague-Dawley rat at 10 mg/kg after 15 mins to 24 hrs by LC-MS/MS analysis; format: ADME, organism-based; settings: in vivo; how it was run: as §2
[11] = Half life in liver microsomes (unknown origin); format: ADME
[12] = Volume of distribution at steady state in Sprague-Dawley rat at 3 mg/kg, iv after 5 mins to 24 hrs by LC-MS/MS analysis; format: ADME, organism-based; settings: in vivo; how it was run: as §2
Escherichia coli [13] = assay: as §1, with “chronic” for “acute”, “50” for “25”, “14 days post” for “30 mins prior to”, “12” for “6”, “dose (reference value: 10^7 CFU)” for “infection relative to control”; format: functional; how it was run: as §4
Escherichia coli [14] = assay: as §1, with “chronic” for “acute”, “50” for “25”, “14 days post” for “30 mins prior to”, “2” for “6”, “dose (reference value: 10^7 CFU)” for “infection relative to control”; format: functional; how it was run: as §4
Escherichia coli [15] = assay: as §1, with “chronic” for “acute”, “50” for “25”, “14 days post” for “30 mins prior to”, “dose (reference value: 10^7 CFU)” for “infection relative to control”; format: functional; how it was run: as §4
[16] = Ratio of drug level in C3H/HeN mouse urine to EC90 for Escherichia coli UTI89 FimH-mediated hemagglutination of guinea pig red blood cells

Row | Structure (SMILES) | EC90 [1] [µM] | Tm [2] [°C] | further results
1 | Cc1cc(-c2cccc3cnccc23)ccc1[C@@H](O)[C@H]1O[C@H](CO)[C@@H](O)[C@H](O)[C@@H]1O | 0.125 | 74.6 | 
2 | OC[C@H]1O[C@H](n2cc(-c3ccccc3)nn2)[C@@H](O)[C@@H](O)[C@@H]1O | 32 |  | 
3 | CNC(=O)c1cccc(-c2ccc(O[C@H]3O[C@H](COP(=O)(O)O)[C@@H](O)[C@H](O)[C@@H]3O)c(C)c2)c1 |  |  | Activity (Escherichia coli [3]): Active
4 | Cc1cc(-c2ccc3ccnc(N)c3c2)ccc1O[C@H]1O[C@H](CO)[C@@H](O)[C@H](O)[C@@H]1O | 0.02 | 75.1 | 
5 | CNC(=O)c1cccc(-c2ccc(O[C@H]3O[C@H](COC(C)=O)[C@@H](OC(C)=O)[C@H](OC(C)=O)[C@@H]3OC(C)=O)c(C)c2)c1 |  |  | Ratio [4]: > 10; Activity (Escherichia coli [8]): Active; concentration at 8 h [7]: 20 µM; Activity (Escherichia coli [3]): Active
6 | Cc1cc(-c2ccc3cc[nH]c(=O)c3c2)ccc1[C@@H](O)[C@H]1O[C@H](CO)[C@@H](O)[C@H](O)[C@@H]1O | 0.008 | 77.5 | fold change (FC) (Escherichia coli [3]): 2
7 | Cc1cc(-c2cccc3cnccc23)ccc1O[C@H]1O[C@H](CO)[C@@H](O)[C@H](O)[C@@H]1O | 0.062 | 75 | 
8 | Cc1cc(-c2ccc3c(c2)C(=O)NCC3)ccc1O[C@H]1O[C@H](CO)[C@@H](O)[C@H](O)[C@@H]1O | 0.032 | 75 | 
9 | COC(=O)c1cccc(-c2ccc(NC(=O)[C@H]3O[C@H](CO)[C@@H](O)[C@H](O)[C@@H]3O)cc2)c1 | 16 |  | 
10 | Cc1cc(-c2ccc3cc[nH]c(=O)c3c2)ccc1O[C@H]1O[C@H](CO)[C@@H](O)[C@H](O)[C@@H]1O | 0.031 | 75.4 | half-life [9]: > 2 h; F [10]: 7%; half-life [11]: > 2 h; clearance [5]: 24.5 L/h/kg; Vdss [12]: 6.7 L; fold change (FC) (Escherichia coli [3]): 2
11 | COC(=O)c1cccc(-c2ccc(S[C@H]3O[C@H](CO)[C@@H](O)[C@H](O)[C@@H]3O)cc2)c1 | 4 |  | 
12 | CNC(=O)c1cc(C(=O)NC)cc(-c2ccc(O[C@H]3O[C@H](CO)[C@@H](O)[C@H](O)[C@@H]3O)c(C)c2)c1 | 0.016 |  | Ratio [4]: > 10; half-life [9]: > 2 h; Activity (Escherichia coli [13]): 100000 CFU; half-life [11]: > 2 h; Activity (Escherichia coli [14]): 100000 CFU; Activity (Escherichia coli [8]): Active; Activity (Escherichia coli [15]): 10000 CFU; Drug uptake [6]: Active
13 | Cc1cc(-c2ccc3ccnc(N)c3c2)ccc1[C@@H](O)[C@H]1O[C@H](CO)[C@@H](O)[C@H](O)[C@@H]1O | 0.006 | 77.7 | Activity (Escherichia coli [3]): Active
14 | CNC(=O)c1cccc(-c2ccc([C@H](O)[C@H]3O[C@H](CO)[C@@H](O)[C@H](O)[C@@H]3O)c(C)c2)c1 | 24 | 66.4 | 
15 | COC(=O)c1cccc(-c2ccc(N[C@H]3O[C@H](CO)[C@@H](O)[C@H](O)[C@@H]3O)cc2)c1 | 4 |  | 
16 | Cc1cc(-c2ccc3c(c2)C(=O)NCC3)ccc1[C@@H](O)[C@H]1O[C@H](CO)[C@@H](O)[C@H](O)[C@@H]1O | 0.006 | 76.5 | Activity (Escherichia coli [3]): Active
17 | CNC(=O)c1cccc(-c2ccc([C@@H](O)[C@H]3O[C@H](CO)[C@@H](O)[C@H](O)[C@@H]3O)c(C)c2)c1 | 0.031 | 75.4 | Ratio [4]: > 10; clearance [5]: 2.09 L/h/kg; fold change (FC) (Escherichia coli [8]): 3; Ratio [16]: 1600; concentration at 8 h [7]: 50 µM

Further lines, with some results ahead:

Row | EC90 [1] [µM] | Tm [2] [°C] | Structure (SMILES) | further results
18 | 2 |  | CNC(=O)c1cccc(-c2ccc(C[C@H]3O[C@H](CO)[C@@H](O)[C@H](O)[C@@H]3O)c(C)c2)c1 | 
19 | 0.062 | 74.5 | CNC(=O)c1cccc(-c2ccc(O[C@H]3O[C@H](CO)[C@@H](O)[C@H](O)[C@@H]3O)c(C)c2)c1 | Ratio [4]: > 10; clearance [5]: 5.9 L/h/kg; Drug uptake [6]: Active; concentration at 8 h [7]: 1 µM
20 | 1 |  | CNC(=O)c1cccc(-c2ccc(C[C@H]3O[C@H](CO)[C@@H](O)[C@H](O)[C@@H]3O)cc2)c1 | 
21 | 0.25 | 72.8 | CNC(=O)c1cccc(-c2ccc([C@@H](O)[C@H]3O[C@H](CO)[C@@H](O)[C@H](O)[C@@H]3O)cc2)c1 | 
22 | 24 | 67.2 | CNC(=O)c1cccc(-c2ccc([C@H](O)[C@H]3O[C@H](CO)[C@@H](O)[C@H](O)[C@@H]3O)cc2)c1 | 
23 | 0.5 | 73.2 | CNC(=O)c1cccc(-c2ccc(O[C@H]3O[C@H](CO)[C@@H](O)[C@H](O)[C@@H]3O)cc2)c1 | 
24 | 16 |  | O=C(NC[C@H]1O[C@H](CO)[C@@H](O)[C@H](O)[C@@H]1O)c1ccc(Br)cc1 | 
